Assay results: ChEMBL document CHEMBL1134792, “Antimitotic antitumor agents: synthesis, structure-activity relationships, and biological characterization of N-aryl-N'-(2-chloroethyl)ureas as new selective alkylating agents” (J Med Chem, 2001)
The source made the active and inactive calls. The calls are words filed in the database; no cut-off is given here.

Assays:
Format in all cases: functional, cell-based
P388 = experiment: Dose required to inhibit cell growth was determined against P388D1 cell line of murine lymphocytotic leukemia; settings: Mus musculus
Outline: (§1)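 Alamar Blue growth assay. (1–5) × 10^3 cells per well preincubated 24 h, then exposed to increasing drug concentrations for 72 h at 37 °C. Medium replaced with PBS containing 20% Alamar Blue, fluorescence read at 485/590 nm. IC50 is the dose inhibiting growth by 50%.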

MDA-MB-231 [1] = experiment: Dose required to inhibit cell growth was determined against MDA-MB-231 cell line of human non-hormone dependent breast carcinoma; outline: as §1
HT-29 = experiment: Dose required to inhibit cell growth was determined against HT-29 cell line of human adenocarcinoma; outline: as §1
K562 = experiment: Dose required to inhibit cell growth was determined against K562 cell line of chronic myelogenous leukemia; settings: Homo sapiens; outline: as §1
LoVo = experiment: Dose to inhibit cell growth determined against LoVo cell line of human adenocarcinoma; outline: as §1
CHO = experiment: Dose required to inhibit cell growth was determined against CHO cell line; settings: Cricetulus griseus; outline: as §1
L1210 = experiment: Dose required to inhibit cell growth was determined against L1210 cell line of murine lymphocytotic leukemia; settings: Mus musculus; outline: as §1
MDA-MB-231 [2] = experiment: Dose required to inhibit cell growth was determined against MDA-MB-231 cell line of human non-hormone dependent breast carcinoma; Not active represents IC50 >400 uM
Outline: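 Alamar Blue growth-inhibition assay. Cells ((1–5) × 10³ per well) were preincubated for 24 h, then exposed to increasing drug concentrations for 72 h at 37 °C. Alamar Blue (20%) was added and fluorescence read at ex 485 / em 590 nm. IC50 is the dose inhibiting growth by 50%. Means of ≥3 independent determinations.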

| SMILES | IC50 (P388) | IC50 (MDA-MB-231 [1]) | IC50 (HT-29) | IC50 (K562) | IC50 (LoVo) | IC50 (L1210) | IC50 (CHO) | NA (MDA-MB-231 [2]) |
| --- | --- | --- | --- | --- | --- | --- | --- | --- |
| O=C(NCCCl)Nc1ccc(Br)cc1 | 10 µM | 10 µM | 9 µM | 4.6 µM | 11 µM | 8.1 µM | 10 µM | – |
| O=C(NCCCl)Nc1ccc(C2CCCCC2)cc1 | 22 µM | 44 µM | 38 µM | 18 µM | 22 µM | 16 µM | 23 µM | – |
| O=C(NCCCl)Nc1cccc2ccccc12 | 130 µM | 150 µM | – | 107 µM | 150 µM | 118 µM | 106 µM | – |
| CCCCCCCCc1ccc(NC(=O)NCCCl)cc1 | 32 µM | 33 µM | – | – | 29 µM | – | – | – |
| O=C(NCCCl)Nc1cccc(I)c1 | 34 µM | 27 µM | 24 µM | 17 µM | 36 µM | 27 µM | 35 µM | – |
| Cc1cc(C)cc(NC(=O)NCCCl)c1 | 8.6 µM | 20 µM | 20 µM | 10 µM | 8.8 µM | 8.8 µM | 24.7 µM | – |
| CCCCCCCc1ccc(NC(=O)NCCCl)cc1 | 18 µM | 30 µM | 25 µM | 16 µM | 15 µM | 13 µM | 22 µM | – |
| CCCc1ccc(NC(=O)NCCCl)cc1 | 11 µM | 18 µM | 23 µM | 8.2 µM | 10 µM | 9 µM | 19 µM | – |
| CC(C)Cc1ccc(NC(=O)NCCCl)cc1 | – | 24 µM | 21 µM | 11 µM | – | 11 µM | 23 µM | – |
| CCCNC(=O)Nc1ccc(C(C)C)cc1 | – | – | 76 µM | 52 µM | – | 14 µM | 133 µM | inactive |
| Cc1cccc(NC(=O)NCCCl)c1 | 75 µM | 60 µM | – | – | 60 µM | – | – | – |
| CC(C)CCc1ccc(NC(=O)NCCCl)cc1 | – | 32 µM | 33 µM | 15 µM | – | 14 µM | 19 µM | – |
| Cc1ccc(NC(=O)NCCCl)cc1C | 4.2 µM | 7.2 µM | 5.4 µM | 3.5 µM | 3.5 µM | 3.8 µM | 8.7 µM | – |

Second part, led by results:

| IC50 (P388) | IC50 (MDA-MB-231 [1]) | IC50 (HT-29) | IC50 (K562) | IC50 (LoVo) | IC50 (L1210) | SMILES | IC50 (CHO) | NA (MDA-MB-231 [2]) |
| --- | --- | --- | --- | --- | --- | --- | --- | --- |
| 10 µM | 19 µM | 22 µM | 10 µM | 10 µM | 12 µM | CCCCc1ccc(NC(=O)NCCCl)cc1 | 18 µM | – |
| – | 52 µM | 21 µM | 23 µM | – | 6 µM | CC(Cl)CNC(=O)Nc1ccc(C(C)(C)C)cc1 (centres undefined) | 52 µM | – |
| 5.2 µM | 5 µM | 6.4 µM | 2.5 µM | 3.2 µM | 2.7 µM | CCc1ccc(NC(=O)NCCCl)cc1 | 6.4 µM | – |
| 11 µM | 31 µM | 14 µM | 9.1 µM | 23 µM | 9.6 µM | O=C(NCCCl)Nc1ccc(Cl)cc1 | 19 µM | – |
| 30 µM | 25 µM | 23 µM | 16 µM | 20 µM | 16 µM | Cc1ccc(NC(=O)NCCCl)cc1 | 26 µM | – |
| – | 34 µM | 36 µM | 21 µM | – | 19 µM | CC(C)(C)Cc1ccc(NC(=O)NCCCl)cc1 | 35 µM | – |
| – | 131 µM | 35 µM | 30 µM | – | 5.4 µM | CCCNC(=O)Nc1ccc(C(C)(C)C)cc1 | 132 µM | – |
